# In ChEMBL document CHEMBL5303300, “EUbOPEN Chemogenomics Library - Multiplex” (2023):
# “And” between values parts separate entries of the source, which are not always exact repeats. Equal values may be shown once.
# Assays:
# Type in all cases: toxicity, cell-based
# [1] = test system: HEK-293T; experiment: Multiplex assay against HEK293T; conditions: human, number of replicates 2
# In short: (§1)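 Live cells carried four stains from seeding: Hoechst33342, BioTracker Green Microtubule Cytoskeleton Dye, MitoTracker Red and Annexin V Alexa Fluor 680. They were imaged on a CQ1 microscope at 37°C and 5% CO2 after compound addition. Using CellPathfinder machine-learning gating, cells were split into Hoechst high-intensity objects or normal cells, normal cells into healthy, pyknosed or fragmented nuclei, and pyknosed cells into mitotic or apoptotic; tubulin, mitochondrial-mass and membrane-permeability phenotypes are per cents of healthy-nucleus cells.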
# [2] = test system: Fibroblast; experiment: Multiplex assay against human fibroblast; conditions: number of replicates 2; in short: as §1
# [3] = test system: U2OS; experiment: Multiplex assay against U2OS; conditions: human, number of replicates 2; in short: as §1
# [4] = 12 h, 1 µM, compound concentration 1 uM
# [5] = 12 h, 10 µM, compound concentration 10 uM
# [6] = 24 h, 1 µM, compound concentration 1 uM
# [7] = 24 h, 10 µM, compound concentration 10 uM
# [8] = 48 h, 1 µM, compound concentration 1 uM
# [9] = 48 h, 10 µM, compound concentration 10 uM
structure (smiles),measurement,setting,value
Cn1cc(-c2ccc(-c3cncc(Cl)c3N3CCC4(CCNC4=O)CC3)cc2)cn1,Population Apoptotic (%),[1]; [4],62% and 39%
same,Population Fragmented Nuclei (%),[1]; [4],2% and 4%
same,Population Healthy Nuclei (%),[1]; [4],90% and 84%
same,Population Hoechst High Intensity Objects (%),[1]; [4],6% and 5%
same,Population Membrane Permeable-Phenotype (%),[1]; [4],5% and 4%
same,Population Mitochondria Different-Phenotype (%),[1]; [4],14% and 18%
same,Population Mitotic Cells (%),[1]; [4],37% and 60%
same,Population Normal (%),[1]; [4],93% and 94%
same,Population Pyknosed Nuclei (%),[1]; [4],6% and 11%
same,Population Tubulin-Different-Phenotype (%),[1]; [4],58% and 67%
same,Total Cell Count,[1]; [4],574 and 615
same,Population Apoptotic (%),[1]; [5],41% and 49%
same,Population Fragmented Nuclei (%),[1]; [5],2% and 3%
same,Population Healthy Nuclei (%),[1]; [5],87% and 86%
same,Population Hoechst High Intensity Objects (%),[1]; [5],7%
same,Population Membrane Permeable-Phenotype (%),[1]; [5],5% and 6%
same,Population Mitochondria Different-Phenotype (%),[1]; [5],40% and 35%
same,Population Mitotic Cells (%),[1]; [5],58% and 50%
same,Population Normal (%),[1]; [5],92%
same,Population Pyknosed Nuclei (%),[1]; [5],10%
same,Population Tubulin-Different-Phenotype (%),[1]; [5],98% and 95%
same,Total Cell Count,[1]; [5],600 and 554
same,Population Apoptotic (%),[1]; [6],36% and 51%
same,Population Fragmented Nuclei (%),[1]; [6],6% and 9%
same,Population Healthy Nuclei (%),[1]; [6],86% and 85%
same,Population Hoechst High Intensity Objects (%),[1]; [6],9% and 10%
same,Population Membrane Permeable-Phenotype (%),[1]; [6],3%
same,Population Mitochondria Different-Phenotype (%),[1]; [6],8% and 7%
same,Population Mitotic Cells (%),[1]; [6],63% and 48%
same,Population Normal (%),[1]; [6],90% and 89%
same,Population Pyknosed Nuclei (%),[1]; [6],7% and 5%
same,Population Tubulin-Different-Phenotype (%),[1]; [6],53%
same,Total Cell Count,[1]; [6],822 and 828
same,Population Apoptotic (%),[1]; [7],43% and 49%
same,Population Fragmented Nuclei (%),[1]; [7],5%
same,Population Healthy Nuclei (%),[1]; [7],85% and 84%
same,Population Hoechst High Intensity Objects (%),[1]; [7],5% and 9%
same,Population Membrane Permeable-Phenotype (%),[1]; [7],6% and 5%
same,Population Mitochondria Different-Phenotype (%),[1]; [7],34% and 30%
same,Population Mitotic Cells (%),[1]; [7],56% and 50%
same,Population Normal (%),[1]; [7],94% and 90%
same,Population Pyknosed Nuclei (%),[1]; [7],9% and 10%
same,Population Tubulin-Different-Phenotype (%),[1]; [7],95% and 94%
same,Total Cell Count,[1]; [7],684 and 624
same,Population Apoptotic (%),[1]; [8],31% and 36%
same,Population Fragmented Nuclei (%),[1]; [8],16% and 14%
same,Population Healthy Nuclei (%),[1]; [8],80% and 82%
same,Population Hoechst High Intensity Objects (%),[1]; [8],16% and 14%
same,Population Membrane Permeable-Phenotype (%),[1]; [8],5% and 4%
same,Population Mitochondria Different-Phenotype (%),[1]; [8],2%
same,Population Mitotic Cells (%),[1]; [8],68% and 63%
same,Population Normal (%),[1]; [8],83% and 85%
same,Population Pyknosed Nuclei (%),[1]; [8],2% and 3%
same,Population Tubulin-Different-Phenotype (%),[1]; [8],42% and 49%
same,Total Cell Count,[1]; [8],1341 and 1209
same,Population Apoptotic (%),[1]; [9],55% and 50%
same,Population Fragmented Nuclei (%),[1]; [9],8% and 7%
same,Population Healthy Nuclei (%),[1]; [9],84% and 83%
same,Population Hoechst High Intensity Objects (%),[1]; [9],10%
same,Population Membrane Permeable-Phenotype (%),[1]; [9],8%
same,Population Mitochondria Different-Phenotype (%),[1]; [9],15% and 18%
same,Population Mitotic Cells (%),[1]; [9],45% and 49%
same,Population Normal (%),[1]; [9],89%
same,Population Pyknosed Nuclei (%),[1]; [9],6% and 8%
same,Population Tubulin-Different-Phenotype (%),[1]; [9],87% and 85%
same,Total Cell Count,[1]; [9],1065 and 859
same,Population Apoptotic (%),[2]; [4],34% and 44%
same,Population Fragmented Nuclei (%),[2]; [4],3% and 11%
same,Population Healthy Nuclei (%),[2]; [4],66% and 70%
same,Population Hoechst High Intensity Objects (%),[2]; [4],0%
same,Population Membrane Permeable-Phenotype (%),[2]; [4],9% and 5%
same,Population Mitochondria Different-Phenotype (%),[2]; [4],0% and 2%
same,Population Mitotic Cells (%),[2]; [4],66% and 55%
same,Population Normal (%),[2]; [4],100%
same,Population Pyknosed Nuclei (%),[2]; [4],30% and 18%
same,Population Tubulin-Different-Phenotype (%),[2]; [4],22% and 16%
same,Total Cell Count,[2]; [4],162 and 230
same,Population Apoptotic (%),[2]; [5],25% and 39%
same,Population Fragmented Nuclei (%),[2]; [5],14% and 11%
same,Population Healthy Nuclei (%),[2]; [5],67% and 71%
same,Population Hoechst High Intensity Objects (%),[2]; [5],0%
same,Population Membrane Permeable-Phenotype (%),[2]; [5],18% and 13%
same,Population Mitochondria Different-Phenotype (%),[2]; [5],3% and 4%
same,Population Mitotic Cells (%),[2]; [5],74% and 60%
same,Population Normal (%),[2]; [5],100%
same,Population Pyknosed Nuclei (%),[2]; [5],17% and 16%
same,Population Tubulin-Different-Phenotype (%),[2]; [5],84% and 65%
same,Total Cell Count,[2]; [5],196 and 203
same,Population Apoptotic (%),[2]; [6],45% and 50%
same,Population Fragmented Nuclei (%),[2]; [6],7% and 13%
same,Population Healthy Nuclei (%),[2]; [6],38% and 57%
same,Population Hoechst High Intensity Objects (%),[2]; [6],0%
same,Population Membrane Permeable-Phenotype (%),[2]; [6],21% and 8%
same,Population Mitochondria Different-Phenotype (%),[2]; [6],3% and 2%
same,Population Mitotic Cells (%),[2]; [6],54% and 49%
same,Population Normal (%),[2]; [6],99%
same,Population Pyknosed Nuclei (%),[2]; [6],53% and 28%
same,Population Tubulin-Different-Phenotype (%),[2]; [6],41% and 21%
same,Total Cell Count,[2]; [6],157 and 229
same,Population Apoptotic (%),[2]; [7],44% and 56%
same,Population Fragmented Nuclei (%),[2]; [7],24% and 22%
same,Population Healthy Nuclei (%),[2]; [7],62% and 64%
same,Population Hoechst High Intensity Objects (%),[2]; [7],0%
same,Population Membrane Permeable-Phenotype (%),[2]; [7],15% and 7%
same,Population Mitochondria Different-Phenotype (%),[2]; [7],8% and 7%
same,Population Mitotic Cells (%),[2]; [7],55% and 43%
same,Population Normal (%),[2]; [7],99% and 100%
same,Population Pyknosed Nuclei (%),[2]; [7],13% and 12%
same,Population Tubulin-Different-Phenotype (%),[2]; [7],82% and 73%
same,Total Cell Count,[2]; [7],204 and 232
same,Population Apoptotic (%),[2]; [8],69% and 58%
same,Population Fragmented Nuclei (%),[2]; [8],8% and 20%
same,Population Healthy Nuclei (%),[2]; [8],50% and 57%
same,Population Hoechst High Intensity Objects (%),[2]; [8],0% and 1%
same,Population Mitochondria Different-Phenotype (%),[2]; [8],1% and 2%
same,Population Mitotic Cells (%),[2]; [8],30% and 41%
same,Population Normal (%),[2]; [8],99% and 98%
same,Population Pyknosed Nuclei (%),[2]; [8],40% and 22%
same,Population Tubulin-Different-Phenotype (%),[2]; [8],47% and 22%
same,Total Cell Count,[2]; [8],154 and 211
same,Population Apoptotic (%),[2]; [9],66% and 69%
same,Population Fragmented Nuclei (%),[2]; [9],19% and 22%
same,Population Healthy Nuclei (%),[2]; [9],67% and 66%
same,Population Hoechst High Intensity Objects (%),[2]; [9],0%
same,Population Membrane Permeable-Phenotype (%),[2]; [9],9% and 2%
same,Population Mitochondria Different-Phenotype (%),[2]; [9],11%
same,Population Mitotic Cells (%),[2]; [9],33% and 30%
same,Population Normal (%),[2]; [9],99%
same,Population Pyknosed Nuclei (%),[2]; [9],12% and 10%
same,Population Tubulin-Different-Phenotype (%),[2]; [9],66% and 68%
same,Total Cell Count,[2]; [9],210 and 211
same,Population Apoptotic (%),[3]; [4],56% and 66%
same,Population Healthy Nuclei (%),[3]; [4],86% and 64%
same,Population Hoechst High Intensity Objects (%),[3]; [4],0%
same,Population Membrane Permeable-Phenotype (%),[3]; [4],3% and 7%
same,Population Mitochondria Different-Phenotype (%),[3]; [4],1% and 0%
same,Population Mitotic Cells (%),[3]; [4],43% and 33%
same,Population Normal (%),[3]; [4],99% and 100%
same,Population Pyknosed Nuclei (%),[3]; [4],8% and 7%
same,Population Tubulin-Different-Phenotype (%),[3]; [4],64% and 40%
same,Population Apoptotic (%),[3]; [5],100% and 50%
same,Population Healthy Nuclei (%),[3]; [5],61% and 79%
same,Population Hoechst High Intensity Objects (%),[3]; [5],0%
same,Population Membrane Permeable-Phenotype (%),[3]; [5],19% and 10%
same,Population Mitochondria Different-Phenotype (%),[3]; [5],0% and 6%
same,Population Normal (%),[3]; [5],100%
same,Population Pyknosed Nuclei (%),[3]; [5],9% and 14%
same,Population Tubulin-Different-Phenotype (%),[3]; [5],23% and 36%
same,Population Apoptotic (%),[3]; [6],72% and 66%
same,Population Healthy Nuclei (%),[3]; [6],88% and 65%
same,Population Hoechst High Intensity Objects (%),[3]; [6],0%
same,Population Membrane Permeable-Phenotype (%),[3]; [6],2% and 7%
same,Population Mitochondria Different-Phenotype (%),[3]; [6],2% and 0%
same,Population Mitotic Cells (%),[3]; [6],27% and 33%
same,Population Normal (%),[3]; [6],100%
same,Population Pyknosed Nuclei (%),[3]; [6],8% and 6%
same,Population Tubulin-Different-Phenotype (%),[3]; [6],65% and 39%
same,Population Apoptotic (%),[3]; [7],88% and 60%
same,Population Healthy Nuclei (%),[3]; [7],59% and 80%
same,Population Hoechst High Intensity Objects (%),[3]; [7],0%
same,Population Membrane Permeable-Phenotype (%),[3]; [7],20% and 14%
same,Population Mitochondria Different-Phenotype (%),[3]; [7],0% and 17%
same,Population Normal (%),[3]; [7],100% and 99%
same,Population Pyknosed Nuclei (%),[3]; [7],21% and 13%
same,Population Tubulin-Different-Phenotype (%),[3]; [7],32% and 46%
same,Population Apoptotic (%),[3]; [8],70% and 100%
same,Population Healthy Nuclei (%),[3]; [8],88% and 65%
same,Population Hoechst High Intensity Objects (%),[3]; [8],0%
same,Population Membrane Permeable-Phenotype (%),[3]; [8],2% and 5%
same,Population Mitochondria Different-Phenotype (%),[3]; [8],3% and 0%
same,Population Normal (%),[3]; [8],99% and 100%
same,Population Pyknosed Nuclei (%),[3]; [8],7% and 6%
same,Population Tubulin-Different-Phenotype (%),[3]; [8],65% and 47%
same,Population Apoptotic (%),[3]; [9],78% and 92%
same,Population Fragmented Nuclei (%),[3]; [9],7% and 17%
same,Population Healthy Nuclei (%),[3]; [9],74% and 53%
same,Population Hoechst High Intensity Objects (%),[3]; [9],0%
same,Population Membrane Permeable-Phenotype (%),[3]; [9],25% and 33%
same,Population Mitotic Cells (%),[3]; [9],21% and 7%
same,Population Normal (%),[3]; [9],100%
same,Population Pyknosed Nuclei (%),[3]; [9],17% and 28%
same,Population Tubulin-Different-Phenotype (%),[3]; [9],50% and 45%
